Data set [1] deals with T1, Tyrosine-protein phosphatase non-receptor type 5 (Homo sapiens, UniProt P54829).
T1 sequence (P54829 whole entry): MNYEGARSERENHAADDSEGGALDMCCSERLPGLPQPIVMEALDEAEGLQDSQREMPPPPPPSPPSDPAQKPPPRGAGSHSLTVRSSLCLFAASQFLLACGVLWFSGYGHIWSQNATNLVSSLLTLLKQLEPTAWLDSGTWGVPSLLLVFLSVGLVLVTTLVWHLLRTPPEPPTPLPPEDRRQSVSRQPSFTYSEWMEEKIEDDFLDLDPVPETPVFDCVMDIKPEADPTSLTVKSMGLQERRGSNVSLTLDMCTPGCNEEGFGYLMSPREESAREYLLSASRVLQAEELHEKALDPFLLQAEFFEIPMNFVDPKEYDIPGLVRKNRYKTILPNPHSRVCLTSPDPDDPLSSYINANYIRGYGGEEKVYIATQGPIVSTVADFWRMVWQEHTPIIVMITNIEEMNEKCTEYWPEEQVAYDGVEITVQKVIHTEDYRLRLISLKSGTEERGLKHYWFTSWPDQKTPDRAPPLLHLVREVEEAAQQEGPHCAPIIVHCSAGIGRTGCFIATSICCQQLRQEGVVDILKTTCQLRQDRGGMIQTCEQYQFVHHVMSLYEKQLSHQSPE
As to the kind of experiment: Inhibition of human STEP using pNPP as substrate after 5 mins by spectrophotometric plate reader analysis.

In data set [2] the target is T2, Tyrosine-protein phosphatase non-receptor type 2 (Homo sapiens, UniProt P17706).
T2 sequence (P17706 whole entry): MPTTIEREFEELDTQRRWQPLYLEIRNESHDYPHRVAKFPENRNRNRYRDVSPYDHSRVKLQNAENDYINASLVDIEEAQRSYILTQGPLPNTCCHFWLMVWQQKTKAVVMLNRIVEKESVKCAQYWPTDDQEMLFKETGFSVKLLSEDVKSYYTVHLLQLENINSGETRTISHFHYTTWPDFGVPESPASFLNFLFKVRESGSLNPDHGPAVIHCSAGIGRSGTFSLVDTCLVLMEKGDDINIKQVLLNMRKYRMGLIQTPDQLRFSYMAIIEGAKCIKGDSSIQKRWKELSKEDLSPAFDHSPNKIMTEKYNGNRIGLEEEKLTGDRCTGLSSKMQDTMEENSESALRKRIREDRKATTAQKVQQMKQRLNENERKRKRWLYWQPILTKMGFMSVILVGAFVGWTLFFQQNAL
As to the kind of experiment: Inhibition of human TC-PTP using pNPP as substrate after 5 mins by spectrophotometric plate reader analysis. A digest of the protocol: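 Selectivity assay using the STEP Ki protocol. Enzyme was preincubated 5 min at 27 °C with two- or three-fold inhibitor serial dilutions in DMSO, in imidazole/NaCl buffer at pH 7.0 with 0.01% Triton X-100 and 5 mM DTT. Reaction started with pNPP (500 μM in assay), read continuously at 405 nm for 20 min. Ki came from nonlinear regression of substrate-velocity curves, using this enzyme's pNPP KM; at least duplicate.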

Data set [3] concerns the target T3, Receptor-type tyrosine-protein phosphatase C (Homo sapiens, UniProt P08575).
T3 sequence (P08575 whole entry): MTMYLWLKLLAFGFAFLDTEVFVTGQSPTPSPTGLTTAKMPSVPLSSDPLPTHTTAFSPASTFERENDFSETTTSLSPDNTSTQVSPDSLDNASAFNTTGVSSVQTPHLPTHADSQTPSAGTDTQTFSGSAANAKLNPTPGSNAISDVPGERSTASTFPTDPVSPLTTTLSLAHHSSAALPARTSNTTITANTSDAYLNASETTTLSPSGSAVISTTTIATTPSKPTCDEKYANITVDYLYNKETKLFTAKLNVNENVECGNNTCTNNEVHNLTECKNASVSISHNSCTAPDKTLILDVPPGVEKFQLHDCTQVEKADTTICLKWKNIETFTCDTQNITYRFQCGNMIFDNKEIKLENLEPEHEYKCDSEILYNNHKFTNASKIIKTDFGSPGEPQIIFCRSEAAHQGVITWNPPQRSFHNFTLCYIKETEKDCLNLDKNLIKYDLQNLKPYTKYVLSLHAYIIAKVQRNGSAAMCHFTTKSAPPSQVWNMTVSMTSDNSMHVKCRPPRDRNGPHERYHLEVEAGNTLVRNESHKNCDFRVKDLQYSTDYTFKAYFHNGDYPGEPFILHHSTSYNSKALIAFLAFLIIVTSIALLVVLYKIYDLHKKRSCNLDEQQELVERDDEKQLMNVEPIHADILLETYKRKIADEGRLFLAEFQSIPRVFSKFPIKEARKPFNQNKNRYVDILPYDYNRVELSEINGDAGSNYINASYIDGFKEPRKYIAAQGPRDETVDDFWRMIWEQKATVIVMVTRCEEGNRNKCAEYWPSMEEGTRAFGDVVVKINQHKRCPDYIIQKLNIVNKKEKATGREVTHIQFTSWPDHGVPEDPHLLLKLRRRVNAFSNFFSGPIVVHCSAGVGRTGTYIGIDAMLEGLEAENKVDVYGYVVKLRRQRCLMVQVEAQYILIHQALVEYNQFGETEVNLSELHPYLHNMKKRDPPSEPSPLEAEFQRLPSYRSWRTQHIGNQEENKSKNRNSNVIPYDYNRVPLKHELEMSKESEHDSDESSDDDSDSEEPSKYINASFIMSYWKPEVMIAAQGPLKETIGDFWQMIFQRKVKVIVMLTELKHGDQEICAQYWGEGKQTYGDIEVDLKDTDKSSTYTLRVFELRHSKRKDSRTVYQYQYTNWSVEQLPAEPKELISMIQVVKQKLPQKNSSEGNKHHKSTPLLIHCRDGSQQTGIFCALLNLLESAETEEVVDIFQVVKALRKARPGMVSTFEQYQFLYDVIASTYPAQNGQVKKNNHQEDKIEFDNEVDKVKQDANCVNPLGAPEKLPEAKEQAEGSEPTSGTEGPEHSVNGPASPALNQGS
Put plainly: Inhibition of human CD45 using pNPP as substrate after 5 mins by spectrophotometric plate reader analysis. A digest of the protocol:
(§1)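 Enzyme preincubated 5 min at 27 °C with serially diluted inhibitor (from DMSO) in imidazole/NaCl buffer pH 7.0 with 0.01% Triton X-100 and 5 mM DTT. Started with pNPP (500 μM in assay) and read at 405 nm for 20 min. The pNPP KM was measured for each enzyme. Ki from nonlinear regression of substrate–velocity curves at several inhibitor levels; at least duplicate.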

Data set [4] concerns the target Receptor-type tyrosine-protein phosphatase F (Homo sapiens, UniProt P10586). Put plainly: Inhibition of human LAR using pNPP as substrate after 5 mins by spectrophotometric plate reader analysis. A digest of the protocol: as §1
Data set [5] concerns the target T4, Dual specificity protein phosphatase 10 (Homo sapiens, UniProt Q9Y6W6).
T4 sequence (Q9Y6W6 whole entry): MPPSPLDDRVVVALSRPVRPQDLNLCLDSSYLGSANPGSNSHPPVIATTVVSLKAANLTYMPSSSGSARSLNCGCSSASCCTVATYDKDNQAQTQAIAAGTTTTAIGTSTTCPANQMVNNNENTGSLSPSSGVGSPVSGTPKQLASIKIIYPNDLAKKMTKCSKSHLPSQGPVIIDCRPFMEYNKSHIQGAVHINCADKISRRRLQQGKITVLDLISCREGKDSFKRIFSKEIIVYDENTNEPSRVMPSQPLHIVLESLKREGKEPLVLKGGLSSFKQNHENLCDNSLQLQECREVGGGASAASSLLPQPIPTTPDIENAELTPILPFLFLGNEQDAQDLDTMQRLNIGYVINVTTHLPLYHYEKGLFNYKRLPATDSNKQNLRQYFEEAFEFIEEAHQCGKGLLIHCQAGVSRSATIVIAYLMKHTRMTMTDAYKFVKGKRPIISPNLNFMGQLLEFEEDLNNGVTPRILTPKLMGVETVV
As to the kind of experiment: Inhibition of human MKP5 using DiFMUP as substrate after 5 mins by spectrophotometric plate reader analysis. A digest of the protocol: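 The […] substrate was DiFMUP. Buffer was Tris-HCl pH 8.0 with Triton X-100 and 5 mM DTT. Inhibitor was preincubated with enzyme for 5 min at 27 °C before adding substrate. Ki from nonlinear regression of initial-rate substrate–velocity data at several inhibitor concentrations; at least duplicate.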

The species named for data set [6] is Homo sapiens. As to the kind of experiment: Selectivity ratio of Ki for human TC-PTP to Ki for human STEP. A digest of the protocol:
(§2)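 STEP, CD45, LAR and TC-PTP used pNPP (500 μM) in imidazole/NaCl pH 7.0 with Triton X-100, read at 405 nm for 20 min. MKP5 used DiFMUP in Tris-HCl pH 8.0. The enzyme's own pNPP KM was used in analysis; ratio of the Ki values.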

Data set [7] is filed under the species Homo sapiens. Put plainly: Selectivity ratio of Ki for human CD45 to Ki for human STEP. A digest of the protocol:
as §2

The species named for data set [8] is Homo sapiens. Put plainly: Selectivity ratio of Ki for human LAR to Ki for human STEP. A digest of the protocol: as §2
Data set [9] is filed under the species Homo sapiens. As to the kind of experiment: Selectivity ratio of Ki for human MKP5 to Ki for human STEP. The method, boiled down: as §2
Substrate in data set [10]: CC(C)(C)CC(C)(C)c1ccc(OP(=O)(O)O)cc1
Put plainly: (§3) Activity at human STEP measured for 20 mins by spectrophotometric plate reader analysis. The method, boiled down: (§4)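 Substrate KM by coupled assay: STEP 100 nM with MESG 400 μM, PNP 1 U/mL, 5 mM DTT in imidazole/NaCl buffer with Triton X-100, pH 7.0; preincubated 3 min at 27 °C, then started with substrate (about 0–3.00 mM in assay, from DMSO). Followed 20 min at 360 nm, 27 °C; KM from Michaelis–Menten fit of initial rates.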

Substrate in data set [11]: CC(Cc1ccccc1)c1ccc(OP(=O)(O)O)cc1
Described as §3. A digest of the protocol:
as §4

Substrate in data set [12]: COC(=O)[C@H](Cc1ccc(OP(=O)(O)O)cc1)NC(C)=O
The description is as §3. The method, boiled down: as §4

Substrate in data set [13]: O=C(Cc1ccc(OP(=O)(O)O)cc1)Nc1ccccc1
The description is as §3. The method, boiled down:
as §4

Substrate in data set [14]: O=C(Oc1cccc(OP(=O)(O)O)c1)c1ccccc1
Described as §3. A digest of the protocol:
as §4

Substrate in data set [15]: O=P(O)(O)Oc1ccc(-c2ccccc2)cc1
The description is as §3. The method, boiled down: as §4

Substrate in data set [16]: O=P(O)(O)Oc1cccc(-c2ccccc2)c1
The data set is described as §3. A digest of the protocol:
as §4

Substrate in data set [17]: O=P(O)(O)Oc1cccc(Nc2ccccc2)c1
Described as §3. The method, boiled down:
as §4

Substrate in data set [18]: O=P(O)(O)Oc1ccccc1
The data set is described as §3. The method, boiled down:
as §4

Substrate in data set [19]: O=[N+]([O-])c1ccc(OP(=O)(O)O)cc1
Described as §3. The method, boiled down: as §4

A value given as a limit tells only on which side of the number the result lay.

Receptor-type tyrosine-protein phosphatase F, sequence (P10586 whole entry): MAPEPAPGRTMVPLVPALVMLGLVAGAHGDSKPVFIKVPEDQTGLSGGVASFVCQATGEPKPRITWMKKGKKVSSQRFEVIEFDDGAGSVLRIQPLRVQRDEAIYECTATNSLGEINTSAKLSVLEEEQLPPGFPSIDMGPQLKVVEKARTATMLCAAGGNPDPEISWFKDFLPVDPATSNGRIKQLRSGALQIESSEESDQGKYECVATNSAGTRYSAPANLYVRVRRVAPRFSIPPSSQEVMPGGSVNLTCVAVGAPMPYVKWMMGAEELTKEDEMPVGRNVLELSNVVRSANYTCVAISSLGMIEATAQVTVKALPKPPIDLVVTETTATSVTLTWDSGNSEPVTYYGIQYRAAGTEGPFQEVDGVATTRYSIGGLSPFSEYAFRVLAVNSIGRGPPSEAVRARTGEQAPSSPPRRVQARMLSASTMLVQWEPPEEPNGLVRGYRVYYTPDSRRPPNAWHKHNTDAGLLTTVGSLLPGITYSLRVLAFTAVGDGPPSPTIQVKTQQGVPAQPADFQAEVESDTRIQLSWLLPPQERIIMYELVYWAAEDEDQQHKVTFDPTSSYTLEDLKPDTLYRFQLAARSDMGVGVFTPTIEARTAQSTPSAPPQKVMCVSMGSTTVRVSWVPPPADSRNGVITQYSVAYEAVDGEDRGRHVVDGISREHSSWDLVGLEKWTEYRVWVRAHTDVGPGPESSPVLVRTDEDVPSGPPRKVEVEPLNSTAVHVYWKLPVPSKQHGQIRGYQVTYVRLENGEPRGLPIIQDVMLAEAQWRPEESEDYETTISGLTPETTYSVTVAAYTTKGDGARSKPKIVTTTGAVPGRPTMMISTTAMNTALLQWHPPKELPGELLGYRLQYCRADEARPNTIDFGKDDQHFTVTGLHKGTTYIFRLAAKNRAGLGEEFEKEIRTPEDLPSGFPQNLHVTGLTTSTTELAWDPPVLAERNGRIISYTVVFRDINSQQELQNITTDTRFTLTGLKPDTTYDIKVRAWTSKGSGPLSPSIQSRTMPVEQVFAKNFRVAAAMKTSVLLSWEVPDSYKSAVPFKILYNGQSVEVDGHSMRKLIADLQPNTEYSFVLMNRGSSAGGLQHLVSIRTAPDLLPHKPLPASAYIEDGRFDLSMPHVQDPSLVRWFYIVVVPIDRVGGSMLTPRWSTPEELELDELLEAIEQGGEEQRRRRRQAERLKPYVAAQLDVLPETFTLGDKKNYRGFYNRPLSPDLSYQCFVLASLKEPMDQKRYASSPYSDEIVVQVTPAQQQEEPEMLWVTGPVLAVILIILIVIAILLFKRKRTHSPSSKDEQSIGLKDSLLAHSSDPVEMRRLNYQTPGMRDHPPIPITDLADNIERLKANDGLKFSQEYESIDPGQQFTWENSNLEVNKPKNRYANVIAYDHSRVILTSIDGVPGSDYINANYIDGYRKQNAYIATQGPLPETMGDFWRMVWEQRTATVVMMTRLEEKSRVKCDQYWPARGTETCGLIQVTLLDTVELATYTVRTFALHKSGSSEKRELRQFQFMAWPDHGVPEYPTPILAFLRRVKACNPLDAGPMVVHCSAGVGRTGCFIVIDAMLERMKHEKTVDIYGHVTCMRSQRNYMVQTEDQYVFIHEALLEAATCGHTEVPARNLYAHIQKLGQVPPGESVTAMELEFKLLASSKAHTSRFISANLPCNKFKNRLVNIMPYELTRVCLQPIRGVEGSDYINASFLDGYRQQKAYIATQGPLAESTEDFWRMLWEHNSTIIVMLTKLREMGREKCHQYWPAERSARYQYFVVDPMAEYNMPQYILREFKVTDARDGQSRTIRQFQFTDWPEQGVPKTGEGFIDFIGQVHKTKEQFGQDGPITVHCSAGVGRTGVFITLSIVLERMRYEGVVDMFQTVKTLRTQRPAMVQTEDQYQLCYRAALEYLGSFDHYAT

As for `O=P(O)(O)[C@@H](O)c1ccc(-c2cccc([C@@H](O)c3ccc(Cl)c(Cl)c3)c2)cc1`, the Ki (in general, a measure of affinity in units of concentration, obtained from inhibition or displacement) in data set [1] was found to be 88 µM.
Molecule `CS(=O)(=O)Nc1cccc(-c2ccc(C(F)(F)P(=O)(O)O)cc2)c1` came in with a Ki in [1] of 113 µM.
Still for that read-out and setting: in the case of `O=P(O)(O)[C@@H](O)c1ccc(-c2cccc([C@H](O)c3ccc(Cl)c(Cl)c3)c2)cc1` it was 93 µM.
Same read-out and setting: in the case of `O=P(O)(O)C(F)(F)c1ccc(-c2cccc(Nc3ccccc3)c2)cc1` it was 112 µM; in that of `O=P(O)(O)C(F)(F)c1cccc(-c2ccccc2)c1`, 337 µM.
The same measure, in the same setting: in the case of `CS(=O)(=O)Nc1ccccc1-c1ccc(C(F)(F)P(=O)(O)O)cc1` it was 673 µM.
Regarding `O=P(O)(O)C(F)(F)c1ccc(-c2ccccc2)cc1`, the inhibition constant Ki in [1] is 120 µM.
Consider `O=P(O)(O)C(F)(F)c1cccc(-c2cccc(C3CCCCC3)c2O)c1`, for which the inhibition constant Ki in [2] is 71 µM; in data set [1], 20 µM; in data set [3] it was over 500 µM; in data set [4], over 900 µM; in data set [5], 150 µM. Moreover, the Ratio Ki in the data set listed under Homo sapiens [6] was 3.6; in the data set filed under Homo sapiens [7], over 25; in the data set listed under Homo sapiens [8] it was over 45; in the data set listed under Homo sapiens [9], 7.5.

B1: Tyrosine-protein phosphatase non-receptor type 5 (Homo sapiens), P54829 (protein)
chain: T1 sequence (P54829 whole entry)
On to B1, for which the Michaelis constant (Km) (in general, the substrate concentration at which the rate is half of its maximum) is 260 µM in [10]; 128 µM in data set [11]; 378 µM in data set [12]; 133 µM in data set [13]; 327 µM in data set [14]; 169 µM in data set [15]. Further, the Michaelis-Menten constant (Km) was found to be 277 µM in [16], 650 µM in [17], 2730 µM in [18] and 745 µM in data set [19].

The values are drawn from ChEMBL document CHEMBL2429849, “Substrate-based fragment identification for the development of selective, nonpeptidic inhibitors of striatal-enriched protein tyrosine phosphatase” (J Med Chem, 2013).
